An excerpt weighted towards active compounds, which were near 1.3% of everything screened.
INS-1E GSIS act – GLuc luminescence reporter in INS-1E cells, primary screen for activators of glucose-dependent secretion of insulin; INS-1E GLuc reporter insulin secretion, 2-3 h; activation, % at 16.6 µM; 370,000 tested, 0.61% active; AID 743287;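 active = lowest replicate activation of at least 40%, so every replicate reaches that level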;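 also: 0% = median of neutral control wells and 100% = median of IBMX positive control wells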
RAD52 inh – blocks human RAD52 DNA annealing; P43351; recombinant RAD52 DNA annealing, FRET fluorescence; inhibition, % at 18.7 µM; 360,000 tested, 0.46% active; AID 651710;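 active = every replicate showing at least 50% inhibition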
Target sequence (P43351 whole entry, looked up): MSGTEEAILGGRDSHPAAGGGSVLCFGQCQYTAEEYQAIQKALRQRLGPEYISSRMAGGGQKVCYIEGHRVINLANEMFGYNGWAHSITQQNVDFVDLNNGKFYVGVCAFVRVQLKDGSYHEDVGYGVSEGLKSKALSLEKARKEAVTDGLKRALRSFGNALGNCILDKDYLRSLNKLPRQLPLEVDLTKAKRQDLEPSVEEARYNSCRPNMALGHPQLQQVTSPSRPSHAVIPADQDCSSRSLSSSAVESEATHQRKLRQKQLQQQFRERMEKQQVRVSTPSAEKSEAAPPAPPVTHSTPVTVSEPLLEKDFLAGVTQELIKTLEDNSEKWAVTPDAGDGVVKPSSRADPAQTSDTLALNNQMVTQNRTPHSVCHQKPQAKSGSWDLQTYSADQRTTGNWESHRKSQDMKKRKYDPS
S100A4 MyoIIA – inhibitors of human S100A4 binding to myosin IIA peptide. P26447. S100A4/TAMRA-MyoIIA peptide fluorescence polarization. inhibition, % at 10.7 µM. 360,000 tested, 0.14% active;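 active = mean inhibition of at least 70% across replicates, with every replicate also reaching that level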
Target sequence (P26447 whole entry, looked up): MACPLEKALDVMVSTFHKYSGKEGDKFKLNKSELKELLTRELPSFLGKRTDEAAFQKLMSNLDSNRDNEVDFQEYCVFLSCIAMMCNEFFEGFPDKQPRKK
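Test system: S100A4 monomer protein. Medium: HEPES buffer with Ca2+, pH 7.2. Reagent: fluorescent myosin IIA peptide, 5 nM. Compound dosing: single-point compound testing. Timing: 5 min between mix addition and reading. Benchmarks: DMSO neutral and TFP positive wells.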
AF4-AF9 inh – MLL-AF4/AF9 protein interaction inhibition | AID 651704 | P42568 | inhibition, % at 10 µM | AlphaScreen, biotin-AF4 peptide binding to FLAG-AF9 | 350,000 tested, 0.47% active;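 active = every replicate reaching a set inhibition limit, whatever the replicate mean, cut at about 25% in these data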;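 also: 0% = plate neutral control median and 100% = total signal loss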
RAD54 branch – RAD54 (human) branch migration inhibition; RAD54 Holliday junction branch migration, FAM/BHQ fluorescence; Q92698; AID 602329; 360,000 tested, 0.14% active; inhibition, % at 10.4 µM;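 active = mean normalized replicate activity at least 40 and at least half of replicates scoring 40 or more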;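 also: 0% = median of neutral control wells and 100% = median of positive control wells; inhibitors cause a drop in the FAM fluorescence signal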
Starred values were filed as active, the others as inactive; . = no result shown; ! = not confirmed by another sample.

SMILES	INS-1E GSIS act	RAD52 inh	S100A4 MyoIIA	AF4-AF9 inh	RAD54 branch
CCN(CC)CCNC(=O)c1[nH]c2ccc(OCc3ccccc3)cc2c1C	-5	23	3	25*	.
CC(C)NC(=O)N(C)C[C@@H]1OCCCC[C@H](C)Oc2ccc(NC(=O)c3ccccc3)cc2C(=O)N([C@@H](C)CO)C[C@H]1C	5	1	10	-7	-2
COc1ccc(-c2nnn(Cc3nc(N)nc(N4CCOCC4)n3)n2)cc1OC	96*	.	.	.	-1
CC(C)CC#Cc1ccc2c(c1)O[C@@H](CN(C)Cc1ccccc1)[C@H](C)CN([C@H](C)CO)S2(=O)=O	346*	.	.	.	.
O=C1O[C@@H](c2ccccc2)[C@@H](c2ccccc2)N2[C@@H](c3ccccc3OCCO)[C@]3(C(=O)Nc4ccc(C#CCCO)cc43)[C@@H](C(=O)N3CCCCCCC3)[C@H]12	.	73*	-6	-3	-3
NCCCS(=O)(=O)O	20	-4	11	-1	-8
Cc1cccc(-c2ccc([C@H]3[C@H]4CN(C(=O)c5cccnc5)CC(=O)N4[C@H]3CO)cc2)c1	7	-9	28	36*	.
COc1ccc2c3c(n(C)c2c1)[C@@H](CO)N(Cc1ccccc1F)CC31CCN(CC2CC2)CC1	-3	26	2	33*	.
COc1ccccc1-n1cnc2sc(C)c(C)c2c1=O	59*	-9	5	0	-5
Cn1cnc(S(=O)(=O)N[C@@H]2C=C[C@@H](CC(=O)NCC3CC3)O[C@H]2CO)c1	10	8	108*	-3	-1
COC(=O)c1c(NC(=O)c2cccc([N+](=O)[O-])c2)sc(C(N)=O)c1C	9	-50	-11	-2	.
CCN(c1ccccc1)S(=O)(=O)c1ccc(OC)c(OC)c1	55*	-2	-2	1	.
COCC#Cc1ccc2c(c1)O[C@@H](CN(C)C(=O)NC(C)C)[C@H](C)CN([C@H](C)CO)S2(=O)=O	11	-1	2	-1	-3
CC(C)NC(=O)Nc1ccc2c(c1)C(=O)N([C@H](C)CO)C[C@@H](C)[C@@H](CN(C)Cc1ccncc1)OCCCC[C@@H](C)O2	10	3	41	2	4
C[C@@H]1CN([C@H](C)CO)C(=O)Cc2cc(NC(=O)CCCN(C)C)ccc2O[C@@H]1CN(C)Cc1ccc(-c2ccccc2)cc1	24	79*	-5	7	8
CCOc1nc(N=C(N)N)nc2c(C)cccc12	.	.	.	.	60*
CCS(=O)(=O)c1nc(S(=O)(=O)c2ccc(C)cc2)c(N2CCC(O)CC2)s1	41*	-7	-2	1	1
C[C@H](CO)N1C[C@H](C)[C@H](CN(C)C(=O)Nc2ccccc2)Oc2c(NC(=O)Nc3cccc4ccccc34)cccc2C1=O	-21	15	3	-2	-7
CCCNC(=O)Nc1ccc2c(c1)OC[C@H](C)N(CC1CCCC1)C[C@H](C)[C@H](OC)CN(C)C2=O	2	3	6	0	0
Cc1ccc(S(=O)(=O)NCC[C@@H]2CC[C@@H](NC(=O)C3CCOCC3)[C@H](CO)O2)cc1	-15	5	99*	0	-12
C[C@@H]1CN([C@H](C)CO)C(=O)Cc2cc(NC(=O)NC3CCCCC3)ccc2O[C@@H]1CN(C)Cc1ccc(C(=O)Nc2ccccc2N)cc1	11	-27	-39	-2	.
O=C(C[C@@H]1C[C@@H]2c3cc(NC(=O)CC4CC4)ccc3O[C@@H]2[C@@H](CO)O1)NCc1cc(F)ccc1F	5	-5	2	1	5
Cc1cc(C)c(OCC(=O)OCC(=O)N(C)C2CCS(=O)(=O)C2)c(C)c1 (centres undefined)	41*	8	-3	-3	-6
Cc1c(CC(=O)O)c(=O)oc2c(C)c(OCc3ccccc3Br)ccc12	41*	-19	-3	-5	5
COCCNc1nc(Oc2ccc(C(N)=O)cc2)c2sccc2n1	92*	-4	3	-4	11
SMILES	INS-1E GSIS act	RAD52 inh	S100A4 MyoIIA	AF4-AF9 inh	RAD54 branch
C[C@H]1CN([C@@H](C)CO)S(=O)(=O)c2ccc(C3=CCCC3)cc2O[C@H]1CN(C)C(=O)c1ccccc1	-1	8	-4	1	2
C=CCSc1nc(=O)n2cccc(C)c2n1	67*	-12	-1	-4	-1
CCCCCCCOC(=O)c1nc(Cl)c(Cl)c(N)c1Cl	416*	-13	-1	-4	7
C#CCOCCOCCOCCNc1nc(N2CCN(C(=O)CCCCCCCCCCNC(=O)Cn3cc(CCCCCN)nn3)CC2)nc(N2CCN(C(=O)CCCCCCCCCCNC(=O)[C@@H](CCSC)n3cc(CCO)nn3)CC2)n1	-20	52*	-3	.	0
CC1(C)OC(=O)C2=C(C[C@@H](CCc3ccccc3)O[C@@H]2c2ccc(F)cc2)O1	-35	10	-1	-2	.
O=C(NC1CCCCCC1)C1CCCN(c2ncccn2)C1 (centres undefined)	65*	-4	-5	5	8
O=C(C[C@H]1C[C@H]2c3cc(NC(=O)Nc4ccccc4)ccc3O[C@H]2[C@@H](CO)O1)NCCN1CCCCC1	0	8	-3	12	22
C[C@H]1CCCCO[C@@H](CN(C)Cc2ccccc2)[C@@H](C)CN([C@@H](C)CO)C(=O)c2cc(NC(=O)CCC(F)(F)F)ccc2O1	-9	12	5	-1	3
COc1ccc(NC(=O)Nc2ccc3c(c2)C(=O)N([C@@H](C)CO)C[C@@H](C)[C@@H](CN(C)Cc2ccc4c(c2)OCO4)OCCCC[C@@H](C)O3)cc1	-20	1	4	22	3
COc1ccc2c3c(n(C)c2c1)[C@H](CO)N(C(=O)C1CC1)CC31CCN(Cc2cccc(F)c2)CC1	-7	26	2	26*	.
COc1ccc2c3c([nH]c2c1)[C@@H](CO)N(C(=O)CN(C)C)CC31CN(Cc2ccccc2Cl)C1	21	.	.	.	.
O=C(C[C@@H]1CC[C@H]2[C@@H](COC[C@H](O)CN2Cc2cccc(C(F)(F)F)c2)O1)NCc1ccc(F)cc1	-15	-8	1	0	-6
Cc1nnn(-c2nonc2N)c1C(=O)N/N=C/c1ccccc1O	1	.	.	.	.
CN1CCN(C(=S)c2cn(Cc3ccc(F)cc3)c3ccccc23)CC1	-22	-13	0	31*	.
Cc1ccc(-n2nc3ccc(NC(=O)c4ccco4)cc3n2)cc1	65*	.	.	.	-4
c1ccn(CCc2ccncc2)c1	.	-19	-3	0	4
COc1ccccc1CNC(c1ccccc1)c1ccccc1	7	6	-1	1	-4
CC(=O)N1CCC(C(=O)NCCOc2cccc(C)c2)CC1	8	-4	1	26*	2
C[C@H](CO)N1C[C@H](C)[C@@H](CN(C)S(=O)(=O)c2ccccc2)Oc2ncc(-c3cccc(C(=O)N(C)C)c3)cc2C1=O	-6	-2	-7	-1	-4

Assay outcomes from PubChem BioAssay.
